In ChEMBL document CHEMBL4261608, “Design, synthesis and anti-mycobacterial activity evaluation of benzofuran-isatin hybrids” (Eur J Med Chem, 2018):
In brackets after ≈: the same amount, converted by molar mass.

Assays:
[1] = Tmax in ICR mouse at 25 mg/kg, po administered as single dose; format: ADME, organism-based; conditions: in vivo
Outline: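 SPF female ICR mice (20-25 g), 3 per group, given a single oral dose of 25 mg/kg as a suspension in 0.5% CMC. Blood drawn from the jugular vein at 0.25, 0.5, 1, 2, 4, 6, 8 and 24 h post-dose. AUC(0-inf), t1/2, Cmax and Tmax derived directly from the concentration-time data.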

[2] = tested on: Mycobacterium tuberculosis; assay: Antimycobacterial activity against Mycobacterium tuberculosis H37Rv incubated for 7 days by rapid direct susceptibility test; format: functional; conditions: 168 h
Outline: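 Two-fold dilutions of compound mixed with MTB suspension holding 4×10^-3 mg cells (H37Rv, or MDR strain resistant to ethambutol, INH and RIF) in 48-well plates. Incubation at 37 °C in a wet box. Cells in each well observed by continuous visual high-magnification system, re-read 7 days later. MIC taken as lowest concentration inhibiting visible growth.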

[3] = Selectivity index, ratio of CC50 for African green monkey Vero cells to MIC for Mycobacterium tuberculosis H37Rv; format: toxicity; conditions: read-out: Selectivity Index
Outline: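 SI calculated as CC50/MIC against H37Rv. Viability read by MTT, CC50 by Bliss analysis. MIC comes from the 7-day visual broth test.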

[4] = Cytotoxicity against African green monkey Vero cells after 72 hrs by MTT assay; format: cell-based; conditions: chlorocebus sabaeus

| Structure (SMILES) | Tmax [1] [h] | MIC [2] [µg/mL] | selectivity ratio [3] | CC50 at 72 h [4] [µM] |
| --- | --- | --- | --- | --- |
| CCOC(=O)c1c(-c2ccc(OC)cc2)oc2ccc(OCc3cn(CCN4C(=O)/C(=N/NC(N)=S)c5cc(OC)ccc54)nn3)cc12 | 1.24 |  |  |  |
| CCOC(=O)c1c(-c2ccc(O)cc2)oc2ccc(O)c(CN3CCCCC3)c12 | 3.46 |  |  |  |
| NNC(=O)c1ccncc1 [ISONIAZID] |  | 0.06 (≈ 0.438 µM) | 4096 | 256 |
| CO[C@H]1/C=C/O[C@@]2(C)Oc3c(C)c(O)c4c(O)c(c(/C=N/N5CCN(C)CC5)c(O)c4c3C2=O)NC(=O)/C(C)=C\C=C\[C@H](C)[C@H](O)[C@@H](C)[C@@H](O)[C@@H](C)[C@H](OC(C)=O)[C@@H]1C [RIFAMPIN] |  |  | 1024 | 512 |
